Calls of active or inactive are those of the source. No cut-off for these calls is given here.
Columns and labels:
[1] = biological target: T1, GABA-A receptor; alpha-1/beta-2/gamma-2 (Homo sapiens, UniProt P14867+P18507+P47870); assay: Agonist activity at human GABAA alpha1beta2gamma2S receptor expressed in TSA201 cells after 1 min by FLIPR assay; format: cell-based
T1 sequence (P14867 whole entry): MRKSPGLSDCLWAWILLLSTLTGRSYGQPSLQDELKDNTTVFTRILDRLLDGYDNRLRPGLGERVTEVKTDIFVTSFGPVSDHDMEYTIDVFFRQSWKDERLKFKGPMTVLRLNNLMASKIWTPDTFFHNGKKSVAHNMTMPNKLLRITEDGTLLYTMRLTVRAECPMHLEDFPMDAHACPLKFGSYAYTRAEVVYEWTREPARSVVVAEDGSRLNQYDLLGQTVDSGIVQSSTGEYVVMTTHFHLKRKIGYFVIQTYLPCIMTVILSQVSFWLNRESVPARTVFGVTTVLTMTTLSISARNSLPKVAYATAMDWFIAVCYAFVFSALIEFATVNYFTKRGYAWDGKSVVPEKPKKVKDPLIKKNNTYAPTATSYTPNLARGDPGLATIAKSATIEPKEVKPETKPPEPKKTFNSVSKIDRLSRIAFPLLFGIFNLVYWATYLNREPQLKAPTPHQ
T1 sequence (P47870 whole entry): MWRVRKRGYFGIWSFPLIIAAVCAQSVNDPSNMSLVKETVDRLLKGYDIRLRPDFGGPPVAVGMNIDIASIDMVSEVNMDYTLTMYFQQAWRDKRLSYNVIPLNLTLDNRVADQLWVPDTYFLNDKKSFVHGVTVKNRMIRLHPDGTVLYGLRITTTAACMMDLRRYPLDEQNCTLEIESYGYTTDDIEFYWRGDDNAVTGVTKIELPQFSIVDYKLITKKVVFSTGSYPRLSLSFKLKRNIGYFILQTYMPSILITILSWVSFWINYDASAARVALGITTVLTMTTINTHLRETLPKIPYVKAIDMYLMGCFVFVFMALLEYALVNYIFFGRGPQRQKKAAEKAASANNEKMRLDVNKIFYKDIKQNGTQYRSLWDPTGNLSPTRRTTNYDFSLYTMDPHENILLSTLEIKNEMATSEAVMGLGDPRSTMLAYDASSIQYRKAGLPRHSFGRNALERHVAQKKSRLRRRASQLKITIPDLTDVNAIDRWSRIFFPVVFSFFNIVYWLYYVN
T1 sequence (P18507 whole entry): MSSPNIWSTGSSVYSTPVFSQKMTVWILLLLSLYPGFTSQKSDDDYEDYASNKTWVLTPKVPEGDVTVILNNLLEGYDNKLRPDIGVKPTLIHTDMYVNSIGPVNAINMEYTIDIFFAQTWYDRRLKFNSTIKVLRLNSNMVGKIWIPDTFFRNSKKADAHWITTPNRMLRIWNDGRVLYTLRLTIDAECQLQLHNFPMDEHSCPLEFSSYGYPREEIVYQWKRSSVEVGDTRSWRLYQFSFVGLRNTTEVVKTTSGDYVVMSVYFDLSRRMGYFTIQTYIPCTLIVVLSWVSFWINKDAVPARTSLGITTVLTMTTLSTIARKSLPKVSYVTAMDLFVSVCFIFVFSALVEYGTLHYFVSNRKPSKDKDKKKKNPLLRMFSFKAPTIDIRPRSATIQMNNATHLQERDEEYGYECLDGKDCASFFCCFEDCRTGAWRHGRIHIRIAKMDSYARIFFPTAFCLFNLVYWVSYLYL
Method in brief: (§1)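 tsA201 cells transfected with 1 μg α (1, 2, 3 or 5), 1 μg β2 and 3 μg γ2S cDNA (Polyfect). Cells replated onto poly-D-lysine plates and assayed 16–24 h later. Loaded with FMP blue dye in Krebs buffer pH 7.4 for 30 min at 37 °C.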

[2] = Displacement of [3H]muscimol from GABAA receptor in rat synaptic membrane after 60 mins by scintillation counting analysis; format: cell membranes
Method in brief: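 Membranes from cortex and central hemispheres of male SPRD rat brains, washed repeatedly in 50 mM Tris-HCl pH 7.4. 70–80 μg protein per well incubated with [3H]muscimol. Separated by GF/C filtration with ice-cold buffer washes; bound radioactivity counted by scintillation. Nonspecific binding defined with 1.0 mM GABA.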

[3] = biological target: T2, Gamma-aminobutyric acid receptor subunit rho-1 (Homo sapiens, UniProt P24046); assay: Agonist activity at human GABAA rho1 receptor expressed in TSA201 cells after 1 min by FLIPR assay; format: cell-based
T2 sequence (P24046 whole entry): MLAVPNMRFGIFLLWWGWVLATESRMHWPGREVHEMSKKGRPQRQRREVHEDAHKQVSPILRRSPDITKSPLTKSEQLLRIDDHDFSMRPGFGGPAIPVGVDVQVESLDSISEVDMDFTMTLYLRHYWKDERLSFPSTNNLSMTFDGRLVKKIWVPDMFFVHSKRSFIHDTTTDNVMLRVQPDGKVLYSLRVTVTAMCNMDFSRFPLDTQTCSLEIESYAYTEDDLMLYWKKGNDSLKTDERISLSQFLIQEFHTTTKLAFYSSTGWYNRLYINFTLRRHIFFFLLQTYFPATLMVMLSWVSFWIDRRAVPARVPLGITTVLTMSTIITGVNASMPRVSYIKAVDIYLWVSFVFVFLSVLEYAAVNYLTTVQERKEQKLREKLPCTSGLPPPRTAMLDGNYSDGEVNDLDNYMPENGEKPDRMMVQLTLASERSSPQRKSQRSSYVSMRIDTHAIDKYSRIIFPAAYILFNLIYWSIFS
Method in brief: (§2)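 tsA201 cells transfected with 5 μg human ρ1 cDNA, then plated on poly-D-lysine plates for 16–24 h. Loaded with FLIPR membrane potential blue dye in Krebs buffer (pH 7.4), 30 min at 37 °C. Emission at 560 nm (excitation 530 nm) recorded before and up to 1 min after agonist addition. Curves fitted from ΔFU; duplicate, at least three times.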

[4] = biological target: T2, Gamma-aminobutyric acid receptor subunit rho-1; assay: Agonist activity at human GABAA rho1 receptor expressed in HEK293 cells at up to 300 uM by patch clamp electrophysiology assay; format: cell-based
[5] = biological target: T3, GABA-A receptor; alpha-1/beta-2/gamma-2 (Homo sapiens) (UniProt P14867+P47870+P18507); assay: Agonist activity at human GABAA alpha1beta2gamma2S receptor expressed in HEK293 cells by patch clamp electrophysiology assay relative to GABA; format: cell-based
[6] = biological target: T1, GABA-A receptor; alpha-1/beta-2/gamma-2; assay: Agonist activity at human GABAA alpha1beta2gamma2S receptor expressed in HEK293 cells by patch clamp electrophysiology assay; format: cell-based
[7] = biological target: T3, GABA-A receptor; alpha-1/beta-2/gamma-2 (Homo sapiens); assay: Agonist activity at human GABAA alpha1beta2gamma2S receptor expressed in TSA201 cells at 300 to 500 uM after 1 min by FLIPR assay; format: cell-based
[8] = biological target: T2, Gamma-aminobutyric acid receptor subunit rho-1; assay: Agonist activity at human GABAA rho1 receptor expressed in TSA201 cells at 300 to 500 uM after 1 min by FLIPR assay; format: cell-based
[9] = biological target: T3, GABA-A receptor; alpha-1/beta-2/gamma-2 (Homo sapiens); assay: Agonist activity at human GABAA alpha1beta2gamma2S receptor expressed in HEK293 cells at up to 300 uM by patch clamp electrophysiology assay; format: cell-based
[10] = biological target: T4, GABA A receptor alpha-3/beta-2/gamma-2 (Homo sapiens, UniProt P18507+P34903+P47870); assay: Agonist activity at human GABAA alpha3beta2gamma2S receptor expressed in TSA201 cells after 1 min by FLIPR assay; format: cell-based; method in brief: as §1
T4 sequence (P47870 whole entry): T1 sequence (P47870 whole entry)
T4 sequence (P18507 whole entry): T1 sequence (P18507 whole entry)
T4 sequence (P34903 whole entry): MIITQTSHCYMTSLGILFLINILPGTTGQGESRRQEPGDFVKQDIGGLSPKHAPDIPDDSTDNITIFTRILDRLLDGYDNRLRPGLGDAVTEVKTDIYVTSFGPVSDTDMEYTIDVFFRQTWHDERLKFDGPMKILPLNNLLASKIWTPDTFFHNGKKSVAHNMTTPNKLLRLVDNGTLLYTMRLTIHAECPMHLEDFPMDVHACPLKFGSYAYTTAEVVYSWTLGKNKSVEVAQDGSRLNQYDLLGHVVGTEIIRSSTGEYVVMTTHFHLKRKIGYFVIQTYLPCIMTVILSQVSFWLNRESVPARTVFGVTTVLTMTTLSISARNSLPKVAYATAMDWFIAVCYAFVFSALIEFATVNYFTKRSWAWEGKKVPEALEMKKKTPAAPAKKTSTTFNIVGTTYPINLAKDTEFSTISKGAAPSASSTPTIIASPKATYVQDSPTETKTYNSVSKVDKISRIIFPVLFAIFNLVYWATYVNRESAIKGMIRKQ

[11] = biological target: T2, Gamma-aminobutyric acid receptor subunit rho-1; assay: Agonist activity at human GABAA rho1 receptor expressed in HEK293 cells by patch clamp electrophysiology assay; format: cell-based
Method in brief: (§3)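 Human ρ1 (pCDNA3) co-transfected with a GFP plasmid into HEK 293 cells. Whole-cell voltage clamp at −60 mV, 40–72 h after transfection, room temperature (20–22 °C). Extracellular solution pH 7.35; intrapipette solution with KCl 140 mM, EGTA 10 mM, MgATP 2 mM, pH 7.3.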

[12] = Agonist activity at human GABAA alpha5beta2gamma2S receptor expressed in TSA201 cells after 1 min by FLIPR assay; format: cell-based; conditions: tsA201, 1 min
[13] = biological target: T5, GABA A receptor alpha-2/beta-2/gamma-2 (Homo sapiens, UniProt P18507+P47869+P47870); assay: Agonist activity at human GABAA alpha2beta2gamma2S receptor expressed in TSA201 cells after 1 min by FLIPR assay; format: cell-based; method in brief: as §1
T5 sequence (P47870 whole entry): T1 sequence (P47870 whole entry)
T5 sequence (P18507 whole entry): T1 sequence (P18507 whole entry)
T5 sequence (P47869 whole entry): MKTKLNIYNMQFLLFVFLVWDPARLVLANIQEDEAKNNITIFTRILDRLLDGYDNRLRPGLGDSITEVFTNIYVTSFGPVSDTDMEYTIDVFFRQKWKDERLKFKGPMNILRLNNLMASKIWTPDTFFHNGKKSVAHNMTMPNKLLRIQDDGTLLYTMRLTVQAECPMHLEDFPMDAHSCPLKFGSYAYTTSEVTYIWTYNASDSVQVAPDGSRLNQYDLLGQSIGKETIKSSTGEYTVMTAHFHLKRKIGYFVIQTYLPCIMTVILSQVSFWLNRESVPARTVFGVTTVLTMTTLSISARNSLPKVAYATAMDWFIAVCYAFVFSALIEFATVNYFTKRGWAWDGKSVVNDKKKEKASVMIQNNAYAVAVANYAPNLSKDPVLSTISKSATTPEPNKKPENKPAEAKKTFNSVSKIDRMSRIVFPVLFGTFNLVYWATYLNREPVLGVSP

[14] = biological target: T3, GABA-A receptor; alpha-1/beta-2/gamma-2 (Homo sapiens); assay: Agonist activity at human GABAA alpha1beta2gamma2S receptor expressed in TSA201 cells after 1 min by FLIPR assay relative to GABA; format: cell-based
Method in brief: as §1, with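 “°C. Fluorescence (ex 530/em 560 nm) read before and up to 1 min after agonist addition. ΔFU concentration-response curves; duplicate, ≥3 experiments.” for “°C.”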

[15] = biological target: T2, Gamma-aminobutyric acid receptor subunit rho-1; assay: Agonist activity at human GABAA rho1 receptor expressed in HEK293 cells by patch clamp electrophysiology assay relative to GABA; format: cell-based; method in brief: as §3
[16] = biological target: T2, Gamma-aminobutyric acid receptor subunit rho-1; assay: Agonist activity at human GABAA rho1 receptor expressed in TSA201 cells after 1 min by FLIPR assay relative to GABA; format: cell-based; method in brief: as §2
[17] = biological target: GABA A receptor alpha-3/beta-2/gamma-2 (Homo sapiens) (UniProt P47870+P18507+P34903); assay: Agonist activity at human GABAA alpha3beta2gamma2S receptor expressed in TSA201 cells after 1 min by FLIPR assay relative to GABA; format: cell-based
Method in brief: as §1, with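 “°C. Fluorescence (ex 530/em 560 nm) read before and up to 1 min after agonist addition. ΔFU concentration-response curves; duplicate, ≥3 experiments.” for “°C.”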

[18] = tested on: TSA201; assay: Agonist activity at human GABAA alpha5beta2gamma2S receptor expressed in TSA201 cells after 1 min by FLIPR assay relative to GABA; format: cell-based
Method in brief: as §1, with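 “°C. Fluorescence (ex 530/em 560 nm) read before and up to 1 min after agonist addition. ΔFU concentration-response curves; duplicate, ≥3 experiments.” for “°C.”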

[19] = biological target: GABA A receptor alpha-2/beta-2/gamma-2 (Homo sapiens) (UniProt P47870+P18507+P47869); assay: Agonist activity at human GABAA alpha2beta2gamma2S receptor expressed in TSA201 cells after 1 min by FLIPR assay relative to GABA; format: cell-based
Method in brief: as §1, with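 “°C. Fluorescence (ex 530/em 560 nm) read before and up to 1 min after agonist addition. ΔFU concentration-response curves; duplicate, ≥3 experiments.” for “°C.”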

Ki [2] [µM]	Structure (SMILES)	EC50 [1] [µM]	pKi [2]	EC50 [3] [µM]	other results
2.8	NCc1cnn(O)c1Br		5.56		Activity [4]: inactive; Rmax [5]: > 23%; EC50 [6]: > 100 µM
> 100	NCc1cn(O)nc1N				
> 100	On1cc2c(n1)CCNC2				
0.63	NCc1cnn(O)c1Cl	29	6.2	> 500	Activity [4]: inactive; Rmax [5]: > 72%; EC50 [6]: > 30 µM
0.22	NCc1cnn(O)c1	13	6.68	3.1	EC50 [10]: 5.6 µM; EC50 [11]: 55 µM; EC50 ([12]; read-out: EC50): 0.78 µM; EC50 ([12]; read-out: pEC50 (converted)): 0.794 µM; EC50 [13]: 4.5 µM; Rmax [14]: 77%; Rmax [15]: 70%; Rmax [16]: 77%; Rmax [17]: 77%; Rmax [5]: 69%; Rmax [18]: 77%; Rmax [19]: 77%; EC50 [6]: 19 µM
> 100	NCc1cn(O)nc1CCc1ccccc1				
> 100	NCc1cn(O)nc1CCc1ccncc1				
68	Cc1nn(O)cc1CN		4.16		
> 100	Cc1nn(O)c(C)c1CN				
> 100	On1ncc2c1CCNC2				

The next lines start with the compound.

Structure (SMILES)	Ki [2] [µM]	EC50 [1] [µM]	pKi [2]	EC50 [3] [µM]	other results
NCc1cn(O)nc1I	32	> 500	4.5	> 500	
Oc1noc2c1CCNC2 [GABOXADOL]	0.16	14			
NCc1cn(O)nc1-c1cccc(-c2ccccc2)c1	17	> 500	4.81	> 500	Activity [7]: inactive; Activity [8]: inactive
CCc1nn(O)cc1CN	94	> 500	4.03	> 500	
Cc1c(CN)cnn1O	15	> 500	4.82	> 500	Activity [4]: inactive; Rmax [5]: > 64%; EC50 [6]: > 10 µM
Cc1c(O)noc1CN	54		4.28		Activity [9]: inactive; Activity [4]: inactive
NCc1cc(O)no1 [MUSCIMOL]	0.007	0.54		0.7	EC50 [10]: 0.21 µM; EC50 ([12]; read-out: EC50): 0.054 µM; EC50 ([12]; read-out: pEC50 (converted)): 0.0537 µM; EC50 [13]: 0.41 µM
NCc1cn(O)nc1Cc1ccccc1	> 100				
NCc1cn(O)nc1-c1ccc(-c2ccccc2)cc1	13	> 300	4.89	> 500	Activity [7]: inactive; Activity [8]: inactive
NCc1cn(O)nc1-c1ccccc1	> 100	> 500		> 500	
